Experimental data from ChEMBL document CHEMBL1629432, “The identification of novel orally active mGluR5 antagonist GSK2210875” (Bioorg Med Chem Lett, 2010).
In brackets after ≈: the same amount, converted by molar mass. Each block holds one molecule with its values, some of them ahead of it.

Experiments:
[1] = molecular target: T1, Metabotropic glutamate receptor 5 (Homo sapiens, UniProt P41594); assay: Antagonist activity at human mGluR5 expressed in CHO cells assessed as glutamate induced calcium mobilization
[2] = Fraction unbound in rat brain; type: ADME, tissue-based
[3] = Lipophilicity, log D of the compound at pH 7.4; type: physicochemical; conditions: buffer
[4] = molecular target: T1, Metabotropic glutamate receptor 5; assay: Antagonist activity at human mGluR5 expressed in CHO cells assessed as […] calcium mobilization; type: functional, cell-based
Outline: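 CHO cells stably expressing apo-aequorin, with human mGluR5 expression induced by doxycycline. Calcium mobilisation read by aequorin luminescence. Eleven-point concentration-response curves run in the presence of an EC80 of glutamate. pIC50 is the average of at least two curves.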

[5] = Oral bioavailability in rat at 1.0 mg/kg; type: ADME, organism-based; conditions: in vivo
Outline: (§1)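 Rat pharmacokinetics after a 1.0 mg/kg oral dose and a 0.5 mg/kg intravenous dose. Blood clearance, oral blood Cmax, brain:blood AUC ratio and oral bioavailability determined.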

[6] = molecular target: Metabotropic glutamate receptor 1 (Homo sapiens) (UniProt Q13255); assay: Antagonist activity at mGluR1
[7] = Ratio of AUC in rat brain to plasma at 1.0 mg/kg, po and 0.5 mg/kg, iv; type: ADME, organism-based; conditions: read-out: Ratio AUC
Outline: as §1

[8] = molecular target: Metabotropic glutamate receptor 5 (Mus musculus, UniProt Q3UVX5); assay: Antagonist activity at mGluR5 in mouse astrocytes assessed as inhibition of L-quisqualate induced calcium release by FLIPR assay; type: functional, cell-based
Outline: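 Primary cortical astrocytes from CD1 mouse pups aged 1–3 days. Cultures re-plated after 5 days to remove neurons and grown at 37 °C to confluence (10–14 d), then plated for 2 days. Cells pre-incubated with antagonist concentration-response curves and challenged with the day's EC80 of L-quisqualate. Intracellular calcium monitored on FLIPR to give fpKi.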

[9] = Solubility of the compound; type: physicochemical
[10] = Clearance in rat at 1.0 mg/kg, po and 0.5 mg/kg, iv; type: ADME, organism-based; conditions: in vivo
Outline: as §1

[11] = Cmax in rat at 1.0 mg/kg, po; type: ADME, organism-based; design: dose 1 mg/kg, route oral; conditions: in vivo
Outline: as §1

[12] = test system: Brain; assay: fCmax in rat brain at 1.0 mg/kg, po; type: ADME, organism-based; design: dose 1 mg/kg, route oral; conditions: in vivo
[13] = Cmax in rat brain at 1.0 mg/kg, po; type: ADME, organism-based; design: dose 1 mg/kg, route oral

T1 sequence (P41594 whole entry): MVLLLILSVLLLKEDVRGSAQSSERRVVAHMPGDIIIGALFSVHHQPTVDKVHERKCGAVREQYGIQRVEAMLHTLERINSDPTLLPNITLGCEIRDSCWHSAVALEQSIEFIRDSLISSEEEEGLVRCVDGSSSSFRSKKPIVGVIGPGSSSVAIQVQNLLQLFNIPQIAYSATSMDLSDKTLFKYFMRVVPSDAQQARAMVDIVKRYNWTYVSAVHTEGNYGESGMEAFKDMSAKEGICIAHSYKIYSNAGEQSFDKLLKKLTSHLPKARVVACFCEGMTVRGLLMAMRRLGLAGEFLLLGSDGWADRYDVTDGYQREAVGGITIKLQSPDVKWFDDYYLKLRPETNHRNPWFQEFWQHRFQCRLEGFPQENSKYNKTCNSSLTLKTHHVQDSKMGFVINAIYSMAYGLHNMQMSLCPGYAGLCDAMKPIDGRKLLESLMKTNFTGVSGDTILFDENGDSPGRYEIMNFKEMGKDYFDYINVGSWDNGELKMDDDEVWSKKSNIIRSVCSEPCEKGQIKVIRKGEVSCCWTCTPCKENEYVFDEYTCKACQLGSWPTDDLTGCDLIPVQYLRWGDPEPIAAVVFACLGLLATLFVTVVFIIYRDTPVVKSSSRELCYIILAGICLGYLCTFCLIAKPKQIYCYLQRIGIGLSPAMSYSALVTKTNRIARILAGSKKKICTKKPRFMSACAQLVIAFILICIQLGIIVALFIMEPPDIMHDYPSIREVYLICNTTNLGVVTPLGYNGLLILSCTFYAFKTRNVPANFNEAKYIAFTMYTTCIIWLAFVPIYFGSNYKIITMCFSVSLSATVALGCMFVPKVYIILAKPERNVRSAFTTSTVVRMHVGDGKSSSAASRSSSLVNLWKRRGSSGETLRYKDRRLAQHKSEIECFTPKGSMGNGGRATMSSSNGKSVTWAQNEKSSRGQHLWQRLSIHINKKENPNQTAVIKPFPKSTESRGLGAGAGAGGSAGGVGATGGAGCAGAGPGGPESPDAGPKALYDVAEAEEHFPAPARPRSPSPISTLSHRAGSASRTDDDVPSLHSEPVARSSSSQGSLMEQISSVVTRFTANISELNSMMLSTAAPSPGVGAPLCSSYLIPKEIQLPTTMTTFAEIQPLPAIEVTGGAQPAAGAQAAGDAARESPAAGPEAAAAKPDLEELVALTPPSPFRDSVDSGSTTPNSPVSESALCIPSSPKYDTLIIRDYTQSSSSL
Sequence of Metabotropic glutamate receptor 5 (Mus musculus, UniProt Q3UVX5) (Q3UVX5 whole entry): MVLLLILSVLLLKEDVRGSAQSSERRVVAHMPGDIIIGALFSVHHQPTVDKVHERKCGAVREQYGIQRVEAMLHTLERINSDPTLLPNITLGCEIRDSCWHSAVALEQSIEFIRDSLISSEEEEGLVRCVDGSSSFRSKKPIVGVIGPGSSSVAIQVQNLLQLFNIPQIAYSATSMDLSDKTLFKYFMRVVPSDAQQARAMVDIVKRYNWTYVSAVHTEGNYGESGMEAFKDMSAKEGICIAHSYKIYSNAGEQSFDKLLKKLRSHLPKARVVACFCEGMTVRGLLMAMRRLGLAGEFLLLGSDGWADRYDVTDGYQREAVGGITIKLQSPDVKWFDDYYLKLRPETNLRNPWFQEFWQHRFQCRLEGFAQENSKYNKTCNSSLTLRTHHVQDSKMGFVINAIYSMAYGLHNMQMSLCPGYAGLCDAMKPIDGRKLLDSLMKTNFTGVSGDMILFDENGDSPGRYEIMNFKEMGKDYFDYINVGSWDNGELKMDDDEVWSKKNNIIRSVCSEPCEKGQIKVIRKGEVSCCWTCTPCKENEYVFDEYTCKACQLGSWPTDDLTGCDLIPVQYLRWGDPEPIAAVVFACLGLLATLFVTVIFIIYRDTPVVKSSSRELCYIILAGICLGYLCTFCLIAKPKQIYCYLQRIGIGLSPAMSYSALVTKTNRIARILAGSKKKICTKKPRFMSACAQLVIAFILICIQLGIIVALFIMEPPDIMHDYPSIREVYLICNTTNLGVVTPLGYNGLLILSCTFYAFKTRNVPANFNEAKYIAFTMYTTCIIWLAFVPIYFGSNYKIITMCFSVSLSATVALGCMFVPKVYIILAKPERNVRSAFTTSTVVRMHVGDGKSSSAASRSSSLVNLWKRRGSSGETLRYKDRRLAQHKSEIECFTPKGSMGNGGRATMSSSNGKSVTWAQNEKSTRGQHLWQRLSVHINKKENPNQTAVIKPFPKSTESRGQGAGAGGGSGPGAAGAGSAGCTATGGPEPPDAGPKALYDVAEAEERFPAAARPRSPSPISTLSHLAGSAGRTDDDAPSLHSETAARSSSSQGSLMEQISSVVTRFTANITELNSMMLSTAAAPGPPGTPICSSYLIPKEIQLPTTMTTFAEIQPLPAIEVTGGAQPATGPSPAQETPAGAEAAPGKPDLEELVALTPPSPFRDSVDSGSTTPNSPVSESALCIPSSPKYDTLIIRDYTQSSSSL
Sequence of Metabotropic glutamate receptor 1 (Homo sapiens) (Q13255 whole entry, looked up): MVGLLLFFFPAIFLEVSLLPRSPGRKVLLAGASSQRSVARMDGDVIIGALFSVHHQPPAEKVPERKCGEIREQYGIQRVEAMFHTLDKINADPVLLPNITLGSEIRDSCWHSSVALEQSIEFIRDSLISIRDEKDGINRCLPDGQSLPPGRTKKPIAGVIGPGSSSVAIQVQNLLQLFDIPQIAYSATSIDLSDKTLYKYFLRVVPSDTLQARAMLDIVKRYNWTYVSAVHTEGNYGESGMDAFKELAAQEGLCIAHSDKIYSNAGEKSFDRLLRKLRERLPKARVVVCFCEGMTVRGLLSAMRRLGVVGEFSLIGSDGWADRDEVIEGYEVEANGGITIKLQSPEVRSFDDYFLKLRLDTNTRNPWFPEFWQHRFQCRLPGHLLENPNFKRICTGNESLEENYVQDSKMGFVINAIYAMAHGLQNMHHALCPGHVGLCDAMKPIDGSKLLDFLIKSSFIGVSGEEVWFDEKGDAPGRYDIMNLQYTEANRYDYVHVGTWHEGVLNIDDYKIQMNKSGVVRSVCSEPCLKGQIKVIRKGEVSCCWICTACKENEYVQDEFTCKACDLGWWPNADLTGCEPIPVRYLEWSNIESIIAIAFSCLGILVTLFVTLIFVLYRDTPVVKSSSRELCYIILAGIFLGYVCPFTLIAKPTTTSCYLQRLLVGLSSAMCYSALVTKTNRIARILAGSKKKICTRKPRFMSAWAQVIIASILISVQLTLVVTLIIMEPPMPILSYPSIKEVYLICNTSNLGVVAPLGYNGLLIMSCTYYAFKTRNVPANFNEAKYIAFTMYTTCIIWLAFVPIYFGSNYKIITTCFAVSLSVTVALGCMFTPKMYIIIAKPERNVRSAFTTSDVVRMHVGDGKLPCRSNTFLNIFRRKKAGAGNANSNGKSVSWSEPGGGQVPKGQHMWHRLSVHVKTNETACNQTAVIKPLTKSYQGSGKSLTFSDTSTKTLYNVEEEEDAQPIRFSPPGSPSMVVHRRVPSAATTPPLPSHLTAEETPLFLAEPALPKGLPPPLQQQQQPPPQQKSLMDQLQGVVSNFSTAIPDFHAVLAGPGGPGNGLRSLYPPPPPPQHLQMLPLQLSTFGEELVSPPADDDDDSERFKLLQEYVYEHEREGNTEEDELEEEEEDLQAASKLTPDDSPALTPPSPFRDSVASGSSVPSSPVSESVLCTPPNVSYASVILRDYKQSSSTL

SMILES: Cc1c(C(C)OC(=O)Nc2ccccc2)sc2nccn12 (stereo not given)
fraction unbound [2]: 0.003
logD [3]: 2.4
IC50 [1]: 0.0126 µM

SMILES: Cc1c(C(C)OC(=O)Nc2ccccc2)sc2nc(-c3cccs3)nn12 (stereo not given)
fraction unbound [2]: < 0.001
IC50 [4]: 0.00794 µM
logD [3]: 3.7

SMILES: Cc1c(C(C)OC(=O)Nc2ccccc2)sc2nc(C3CC3)nn12 (stereo not given)
IC50 [4]: 0.0126 µM

SMILES: Cc1c(C(C)OC(=O)Nc2cccc(Cl)c2)sc2ncnn12 (stereo not given)
fraction unbound [2]: 0.009
IC50 [4]: 0.0398 µM
logD [3]: 2.9

SMILES: Cc1c([C@@H](C)OC(=O)Nc2ccccc2)sc2ncnn12
fCmax [12]: 30 nM
bioavailability [5]: 28%
IC50 [6]: 31.6 µM
Kp [7]: 2
IC50 [8]: 0.0316 µM
solubility [9]: 0.166 mg/mL (≈ 549 µM)
clearance [10]: 2.88 L/h/kg
Cmax [11]: 0.063 µg/mL
Cmax [13]: 0.25 µM
IC50 [1]: 0.0398 µM

SMILES: Cc1c(C(C)OC(=O)Nc2ccccc2)sc2nc(Cl)nn12 (stereo not given)
IC50 [4]: 0.01 µM

SMILES: CC(OC(=O)Nc1ccccc1)c1cn2ncnc2s1 (stereo not given)
IC50 [1]: 10 µM

SMILES: Cc1c(C(C)OC(=O)Nc2ccccc2)sc2nc(C(F)(F)F)nn12 (stereo not given)
IC50 [4]: 0.0398 µM

SMILES: O=C(Nc1ccccc1)OCc1cn2ncnc2s1
IC50 [1]: > 31.6 µM

SMILES: Cc1c(C(C)OC(=O)Nc2cccc(F)c2)sc2nncn12 (stereo not given)
fraction unbound [2]: 0.068
logD [3]: 2
IC50 [1]: 0.0631 µM

SMILES: Cc1c([C@H](C)OC(=O)Nc2ccccc2)sc2ncnn12
IC50 [1]: > 10 µM

SMILES: Cc1c(COC(=O)Nc2ccccc2)sc2ncnn12
IC50 [1]: > 31.6 µM

SMILES: Cc1c(C(C)OC(=O)N(C)c2ccccc2)sc2ncnn12 (stereo not given)
IC50 [1]: > 31.6 µM

The next lines start with the values.

IC50 [1]: > 31.6 µM
SMILES: Cc1c(C(C)OC(=O)Nc2ccccc2)sc2ncnn12 (stereo not given)

IC50 [4]: 0.01 µM
SMILES: Cc1c(C(C)OC(=O)Nc2ccccc2)sc2nc(-c3ccc(F)cc3)nn12 (stereo not given)

IC50 [4]: 3.16 µM
SMILES: Cc1c(C(C)OC(=O)NC2CCCCC2)sc2ncnn12 (stereo not given)

fraction unbound [2]: 0.28
logD [3]: 1
IC50 [1]: 0.316 µM
SMILES: Cc1c(C(C)OC(=O)Nc2cccnc2)sc2ncnn12 (stereo not given)

bioavailability [5]: 100%
IC50 [6]: > 50.1 µM
Kp [7]: 0.2
IC50 [8]: 0.0316 µM
solubility [9]: 0.031 mg/mL (≈ 96.8 µM)
clearance [10]: 1.98 L/h/kg
Cmax [11]: 0.21 µg/mL
IC50 [1]: 0.0398 µM
SMILES: Cc1c([C@@H](C)OC(=O)Nc2cccc(F)c2)sc2nncn12

fraction unbound [2]: 0.017
IC50 [4]: 0.0501 µM
logD [3]: 2.6
SMILES: Cc1c(C(C)OC(=O)Nc2cccc(F)c2)sc2ncnn12 (stereo not given)

IC50 [4]: 0.501 µM
SMILES: Cc1c(C(C)OC(=O)Nc2ccccc2Cl)sc2ncnn12 (stereo not given)

IC50 [1]: 0.126 µM
SMILES: Cc1c(C(C)OC(=O)Nc2ccccc2)sc2nncn12 (stereo not given)

IC50 [4]: 2.51 µM
SMILES: Cc1c(C(C)OC(=O)Nc2ccc(Cl)cc2)sc2ncnn12 (stereo not given)
